# Published values gathered from unrelated publications.
# Protocols differ between the studies behind these lines.
# Target: Serine/threonine-protein kinase PAK 1 (PAK1, Homo sapiens, UniProt Q13153)
Compound,read-out,action,technique,concentration,measurement,value
COc1ccc2[nH]c3c4[nH]c5ccc(OC)cc5c4c4c(c3c2c1)C(=O)NC4=O,binding,,,1 µM,remaining binding,70%
N#Cc1ccc(NC(=O)Nc2ccccc2)cc1,cell-free assay,,competition with immobilised ligand,25 µM,remaining binding,92%
COc1ccc2oc(-c3ccc4nc(N)oc4c3)c/c(=N\c3ccccc3NC(=O)CCN)c2c1,binding,,,1 µM,remaining binding,104%
C1=C/COCc2cc(ccc2OCCN2CCCC2)Nc2nccc(n2)-c2cccc(c2)COC/1,binding,,,0.1 µM,remaining binding,100%
C=CC(=O)N1CCC([C@@H]2CCNc3c(C(N)=O)c(-c4ccc(Oc5ccccc5)cc4)nn32)CC1,enzyme activity,inhibitor,,1 µM,inhibition,9%
CCCCC(=O)Nc1ccc(-c2ccc3ncn(CCC)c(=O)c3c2)cn1,binding,,competition with immobilised ligand,0.5 µM,remaining binding,97%
CC#CC(=O)N1CCC[C@H]1c1nc(-c2ccc(C(=O)Nc3ccccn3)cc2)c2c(N)nccn12,enzyme activity,inhibitor,,1 µM,inhibition,1%
C[C@H]1CC[C@H](n2c3cnccc3c3cnc(Nc4ccc5c(n4)CCN(C(=O)CO)C5)nc32)CC1,cell-free assay,,,1 µM,remaining signal,100%
